ChEMBL document CHEMBL1177719 (J Med Chem, 2010)
Activity calls are given as the source filed them. The calls are words filed in the database; no cut-off is given here.

Columns and labels:
Aromatase = target: T1, Aromatase (Homo sapiens, UniProt P11511); details: read-out: INH
T1 sequence (P11511 whole entry): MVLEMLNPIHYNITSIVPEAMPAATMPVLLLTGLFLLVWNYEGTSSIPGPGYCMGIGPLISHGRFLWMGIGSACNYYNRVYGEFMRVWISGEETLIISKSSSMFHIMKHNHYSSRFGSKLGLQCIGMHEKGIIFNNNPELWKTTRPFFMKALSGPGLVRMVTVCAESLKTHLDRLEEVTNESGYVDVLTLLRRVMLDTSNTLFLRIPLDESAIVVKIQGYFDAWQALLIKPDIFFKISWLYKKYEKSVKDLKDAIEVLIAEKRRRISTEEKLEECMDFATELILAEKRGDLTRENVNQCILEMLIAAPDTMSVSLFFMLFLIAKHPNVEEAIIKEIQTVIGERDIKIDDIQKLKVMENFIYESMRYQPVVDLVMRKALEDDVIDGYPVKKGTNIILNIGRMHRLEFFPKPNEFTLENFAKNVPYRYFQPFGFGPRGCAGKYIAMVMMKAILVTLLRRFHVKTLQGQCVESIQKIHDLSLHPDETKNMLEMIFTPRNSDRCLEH

RAW264.7 = test: Inhibition of LPS-induced COX2 expression in mouse RAW264.7 cells at 34 uM treated 15 mins before LPS challenge measured after 18 hrs by immunoblotting; assay type: functional, cell-based
Summary of the method: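 RAW 264.7 cells pretreated with samples 15 min, then LPS 1 μg/mL for 18 h. Lysates (30 μg protein) run on 8% SDS-PAGE, transferred to PVDF, probed with primary and HRP secondary antibodies, ECL detection. β-actin internal control; band density quantified relative to the LPS-only control; duplicate experiment.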

KB = test: Cytotoxicity against human KB cells assessed as cell survival at 20 ug/ml after 72 hrs by sulforhodamine B method; assay type: functional; details: read-out: Activity
Summary of the method: (§1)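 Sulforhodamine B assay. KB or MCF7 cells plated with samples and held 72 h at 37 °C, 5% CO₂. Fixed 1 h in 10% trichloroacetic acid, stained with 0.4% SRB in 1% acetic acid, dye taken up in 10 mM Tris.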

HEK293 = test: Inhibition of TNF-alpha-induced NF-kappaB activity expressed in HEK293 cells at 34 uM after 48 hrs by luciferase reporter gene assay relative to control; assay type: cell-based
Summary of the method: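 Stably transfected 293 cells carrying an NFκB response element–luciferase reporter, exposed to TNFα plus compound for 48 h, then assayed for luciferase. Activity expressed as % of TNFα-treated control. IC₅₀ from five serial dilutions, mean of two experiments.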

MCF7 = test: Cytotoxicity against human MCF7 cells assessed as cell survival at 20 ug/ml after 72 hrs by sulforhodamine B method; assay type: functional; details: MCF7, 72 h, read-out: Activity
Summary of the method: as §1

[1] = target: T2, Nitric oxide synthase, inducible (Mus musculus) (UniProt P29477); test: Inhibition of iNOS-mediated nitric oxide production in mouse RAW 264.7 cells at 34 uM pretreated 30 mins measured after 20 hrs by Griess reaction method relative to control; assay type: cell-based
T2 sequence (whole entry): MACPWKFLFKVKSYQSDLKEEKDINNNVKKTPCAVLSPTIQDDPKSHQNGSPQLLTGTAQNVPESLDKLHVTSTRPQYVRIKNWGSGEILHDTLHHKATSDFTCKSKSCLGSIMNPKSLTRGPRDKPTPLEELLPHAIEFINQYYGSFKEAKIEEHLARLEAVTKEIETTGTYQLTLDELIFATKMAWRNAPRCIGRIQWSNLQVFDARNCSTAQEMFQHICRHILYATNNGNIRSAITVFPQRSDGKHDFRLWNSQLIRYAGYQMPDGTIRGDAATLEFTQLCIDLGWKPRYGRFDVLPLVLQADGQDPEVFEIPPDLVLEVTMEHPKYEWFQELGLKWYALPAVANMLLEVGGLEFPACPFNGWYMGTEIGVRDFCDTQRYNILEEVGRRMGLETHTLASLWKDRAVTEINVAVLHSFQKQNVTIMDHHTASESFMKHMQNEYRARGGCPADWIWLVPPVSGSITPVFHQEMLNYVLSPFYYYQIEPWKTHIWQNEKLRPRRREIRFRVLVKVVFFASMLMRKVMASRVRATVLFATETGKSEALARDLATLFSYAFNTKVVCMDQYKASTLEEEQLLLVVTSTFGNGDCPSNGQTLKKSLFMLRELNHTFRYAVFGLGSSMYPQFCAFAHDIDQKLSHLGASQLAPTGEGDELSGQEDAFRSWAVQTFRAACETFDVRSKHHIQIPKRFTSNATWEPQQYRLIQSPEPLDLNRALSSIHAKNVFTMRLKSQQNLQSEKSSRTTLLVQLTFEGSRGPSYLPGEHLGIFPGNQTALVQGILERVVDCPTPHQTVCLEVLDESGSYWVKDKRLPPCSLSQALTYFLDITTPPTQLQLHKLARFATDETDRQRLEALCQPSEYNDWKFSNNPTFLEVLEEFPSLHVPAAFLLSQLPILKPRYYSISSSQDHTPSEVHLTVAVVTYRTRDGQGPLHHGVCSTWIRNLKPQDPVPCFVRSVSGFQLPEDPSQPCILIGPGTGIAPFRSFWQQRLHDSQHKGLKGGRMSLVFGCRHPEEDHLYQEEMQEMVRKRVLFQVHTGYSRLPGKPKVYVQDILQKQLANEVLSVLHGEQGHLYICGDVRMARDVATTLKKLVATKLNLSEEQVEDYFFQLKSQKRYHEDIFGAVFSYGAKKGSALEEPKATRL
Summary of the method: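 RAW 264.7 macrophages seeded at 1 × 10⁵ cells/well for 24 h. Compounds in phenol red-free DMEM added 30 min before LPS (1 μg/mL), then 20 h further incubation. Nitrite in medium measured by Griess reagent at 540 nm against a sodium nitrite standard curve; inhibition at 34 μM.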

[2] = target: T2, Nitric oxide synthase, inducible (Mus musculus); test: Inhibition of iNOS-mediated nitric oxide production in LPS-stimulated mouse RAW 264.7 cells at 34 uM pretreated 30 mins before LPS challenge measured after 20 hrs by Griess reaction method relative to control; assay type: cell-based

Row | SMILES | inhibition at 34 µM (Aromatase) [%] | inhibition (RAW264.7) | viability at 20 µg/mL (KB) [%] | inhibition (HEK293) [%] | viability at 20 µg/mL (MCF7) [%] | Activity [1] | inhibition [2] [%]
1 | O=S(=O)([O-])Oc1cc(O)cc(/C=C/c2ccc(O)cc2)c1.[K+] | 28.2 | inactive | 70.3 | 33 | 51.7 | inactive | 41
2 | O=S(=O)([O-])Oc1ccc(/C=C/c2cc(O)cc(O)c2)cc1.[K+] | 30.4 | inactive | 108 | 64 | 103 | inactive | 56.8
3 | O=S(=O)([O-])Oc1cc(/C=C/c2ccc(O)cc2)cc(OS(=O)(=O)[O-])c1.[K+].[K+] | 20.5 | inactive | 84.2 | 42.5 | 97.2 | inactive | 4.8
4 | O=S(=O)([O-])Oc1ccc(/C=C/c2cc(OS(=O)(=O)[O-])cc(OS(=O)(=O)[O-])c2)cc1.[K+].[K+].[K+] | 28.5 | inactive | 78.1 | 36.7 | 107 | inactive | 24.8
